Measured values taken from ChEMBL document CHEMBL4138078, “Structure-based virtual screening and optimization of modulators targeting Hsp90-Cdc37 interaction” (Eur J Med Chem, 2017).
Active and inactive are the calls of the source. The rule behind the calls is not given here.

Species on record: Homo sapiens
Test: Inhibition of full length His-tagged HSP90/GST-tagged Cdc37 (unknown origin) interaction at 100 uM after 1 hr by HTRF assay relative to control
Procedure, shortened: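 HTRF assay using His-tagged full-length Hsp90 and GST-tagged Cdc37 M, each 250 nM final, in PBS with an extra 400 mM KF, pH 7.4. Compound incubated 1 h at 37 °C. Anti-GST-Cryptate and anti-6His-XL665 then added, 0.5 h at 37 °C. Ex 320 nm; ratio = (665/620 nm) × 10000. No-compound negative control and reagent-only blank.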

Going from `CC/N=C1\S[C@H](CC(=O)Nc2cccc(NC(=O)C[C@@H]3S/C(=N/CC)N(CC)C3=O)c2)C(=O)C1CC` (stereo partly specified) to `Cc1cc(NS(=O)(=O)c2ccc(NC(=O)CCCCC(=O)Nc3ccc(S(=O)(=O)Nc4cc(C)on4)cc3)cc2)no1`, the inhibition rises from < 10% to 20.7%.

Going from `Cc1noc(NS(=O)(=O)c2ccc(NC(=O)CC(=O)Nc3ccc(S(=O)(=O)Nc4onc(C)c4C)cc3)cc2)c1C` to `Cc1noc(NS(=O)(=O)c2ccc(NC(=O)CCC(=O)Nc3ccc(S(=O)(=O)Nc4onc(C)c4C)cc3)cc2)c1C`, the inhibition rises from < 10% to 48.7%.

Compared with `O=C(CC(=O)Nc1ccc(S(=O)(=O)Nc2ccccc2)cc1)Nc1ccc(S(=O)(=O)Nc2ccccc2)cc1`, `O=C(CCC(=O)Nc1ccc(S(=O)(=O)Nc2ccccc2)cc1)Nc1ccc(S(=O)(=O)Nc2ccccc2)cc1` is higher in inhibition: 30.4% for the first, 49.6% for the second.

`CCOc1cc(CNc2ccc(N3CCOCC3)c(C(=O)OC)c2)cc(Cl)c1OCC(N)=O` and `COC(=O)c1cc(NCc2cc(Cl)c(OCC(N)=O)c(OC)c2)ccc1N1CCOCC1` cannot be ordered by inhibition: < 10% for the first, < 10% for the second.

First: COc1ccccc1N(CC(=O)N/N=C/c1ccc(OCC(=O)Nc2ccccc2Cl)cc1)S(=O)(=O)c1ccc(C)cc1
Second: COc1ccc(S(=O)(=O)N(CC(=O)N/N=C/c2ccc(OCC(N)=O)cc2)c2ccccc2)cc1
The inhibition of the first is higher: 13.6% for the first, < 10% for the second.

`Cc1ccnc(NS(=O)(=O)c2ccc(NC(=O)CCC(=O)Nc3ccc(S(=O)(=O)Nc4nccc(C)n4)cc3)cc2)n1` and `Cc1ccnc(NS(=O)(=O)c2ccc(NC(=O)c3cccc(C(=O)Nc4ccc(S(=O)(=O)Nc5nccc(C)n5)cc4)c3)cc2)n1` cannot be ordered by inhibition: < 10% for the first, < 10% for the second.

First: O=C(CCC(=O)Nc1ccc(S(=O)(=O)Nc2nccs2)cc1)Nc1ccc(S(=O)(=O)Nc2nccs2)cc1
Second: Cc1cc(NS(=O)(=O)c2ccc(NC(=O)CCC(=O)Nc3ccc(S(=O)(=O)Nc4cc(C)on4)cc3)cc2)no1
The inhibition of the first is lower: < 10% for the first, 69.8 to 70% for the second.

Compared with `NC(=O)COc1ccc(/C=N/NC(=O)[C@H]2CCCN2S(=O)(=O)c2ccc(Cl)cc2)cc1`, `Cc1cc(NS(=O)(=O)c2ccc(NC(=O)CC(=O)Nc3ccc(S(=O)(=O)Nc4cc(C)on4)cc3)cc2)no1` is higher in inhibition: < 10% for the first, 65.6 to 66% for the second.

Compared with `COc1ccc(NS(=O)(=O)c2ccc(NC(=O)CCC(=O)Nc3ccc(S(=O)(=O)Nc4ccc(OC)nn4)cc3)cc2)nn1`, `Cn1nccc1NS(=O)(=O)c1ccc(NC(=O)CC(=O)Nc2ccc(S(=O)(=O)Nc3ccnn3C)cc2)cc1` is higher in inhibition: < 10% for the first, 50.9% for the second.

Compared with `COc1ccc([C@H](CC(=O)O)NC(=O)CCc2c(C)c3ccc(O)cc3oc2=O)cc1OC`, `COc1ccc(C(=O)Nc2ccccc2C(=O)NCCCCO)cc1OC` is higher in inhibition: < 10% for the first, 19.3% for the second.

`CCCOC(=O)c1ccc(Oc2c(C)oc3c(CN4CCN(CCO)CC4)c(O)ccc3c2=O)cc1` and `CCOc1ccc(C(=O)C2=C(O)C(=O)N(CCOCCO)[C@@H]2c2cccc(OC)c2)cc1` cannot be ordered by inhibition: < 10% for the first, < 10% for the second.

Going from `CCOC(=O)C1=C(CSc2nc3c(cc2C#N)CN(C)CC3)OC(N)=C(C#N)C1c1ccncc1` (stereo unspecified) to `CCOC(=O)c1cccc(NC(=O)CSc2nnc(-c3ccc(O)cc3)n2Cc2ccccc2)c1`, the inhibition rises from < 10% to 14.1%.

Compared with `Cn1c(SCC(=O)Nc2ccc3nc(SCC(=O)c4ccc(Cl)cc4)sc3c2)nnc1-c1ccc(N)cc1`, `COc1cccc(C(c2c(N)nc(SCC(N)=O)[nH]c2=O)c2c(N)nc(SCC(N)=O)[nH]c2=O)c1` is higher in inhibition: < 10% for the first, 14.3% for the second.

`NC(=O)C1CCN(C[C@H](O)COc2ccc(OC[C@@H](O)CN3CCC(C(N)=O)CC3)cc2)CC1` and `O=C1NCCCC[C@H]1N[C@@H]1CC(=O)N(c2ccc(N3C(=O)C[C@@H](N[C@@H]4CCCCNC4=O)C3=O)cc2)C1=O` cannot be ordered by inhibition: < 10% for the first, < 10% for the second.

Going from `C=C1[C@@H](C(=O)Nc2ccc(NS(=O)(=O)c3ccc(C)cc3)cc2)[C@@H]1C(=O)Nc1ccc(NS(=O)(=O)c2ccc(C)cc2)cc1` to `COc1cc(/C=C2\SC(=S)N(CCCCCCN3C(=O)/C(=C\c4ccc(O)c(OC)c4)SC3=S)C2=O)ccc1O`, the inhibition rises from < 10% to 17%.

In the case of `Cc1cc(NS(=O)(=O)c2ccc(NC(=O)c3ccc(C(=O)Nc4ccc(S(=O)(=O)Nc5cc(C)on5)cc4)cc3)cc2)no1`, the inhibition is reported as “inactive”.
